# Reference: ChEMBL document CHEMBL4177575 (Bioorg Med Chem, 2017)
# pIC50: −log10 of the molar value. Activity calls are given as the source filed them. No cut-off for these calls is given here.
# What was measured:
# [1] = test system: A549; assay: Induction of morphological changes in human A549 cells assessed as induction of chromatin condensation at 1.85 uM incubated for 12 hrs by acridine orange dye based inverted microscopy and fluorescence microscopy; assay type: functional, cell-based
# Summary of the method: (§1)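 Untreated control included. A549 cells exposed 12 h at 1.85 μM, then single-stained with acridine orange. Nuclei and morphology examined by inverted and fluorescence microscopy.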
# [2] = test system: A549; assay: Induction of morphological changes in human A549 cells assessed as induction of DNA fragmentation at 1.85 uM incubated for 12 hrs by acridine orange dye based inverted microscopy and fluorescence microscopy; assay type: functional, cell-based; summary of the method: as §1
# [3] = test system: HepG2; assay: Cytotoxicity against human HepG2 cells assessed as reduction in cell viability incubated for 72 hrs by MTT assay; assay type: functional, cell-based; settings: HepG2, 72 h
# Summary of the method: (§2)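 Cells grown in MEM with 10% FBS; about 4×10^3 cells per well, pre-incubated 24 h at 37 °C in 5% CO2, then exposed to compound for 72 h. Seven concentrations, threefold serial dilution from 100 ug/mL initial. MTT at 5 µg/mL terminal concentration for 4 h; formazan dissolved in DMSO, absorbance read at 492 nm against 630 nm reference. IC50 is the average of two determinations.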
# [4] = test system: A549; assay: Induction of apoptosis in human A549 cells assessed as late apoptotic cell level at 3 uM incubated for 48 hrs by Annexin VFITC and propidium iodide staining based flow cytometry (reference value: 3.4%); assay type: functional
# Summary of the method: (§3)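 A549 cells seeded in RPMI 1640 and treated 48 h at 3, 6 or 12 µM. Cells then stained with Annexin V-FITC plus propidium iodide, 30 min at 4 °C in the dark, and analysed on a FACS Calibur flow cytometer.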
# [5] = test system: A549; assay: Induction of morphological changes in human A549 cells assessed as induction of nucleus bright green staining at 1.85 uM incubated for 12 hrs by acridine orange dye based inverted microscopy and fluorescence microscopy; assay type: functional, cell-based; summary of the method: as §1
# [6] = test system: MCF7; assay: Cytotoxicity against human MCF7 cells assessed as reduction in cell viability incubated for 72 hrs by MTT assay; assay type: functional, cell-based; summary of the method: as §2
# [7] = test system: A549; assay: Induction of apoptosis in human A549 cells assessed as viable cell level at 6 uM incubated for 48 hrs by Annexin VFITC and propidium iodide staining based flow cytometry (reference value: 93.27%); assay type: functional; summary of the method: as §3
# [8] = test system: A549; assay: Induction of apoptosis in human A549 cells assessed as late apoptotic cell level at 6 uM incubated for 48 hrs by Annexin VFITC and propidium iodide staining based flow cytometry (reference value: 3.4%); assay type: functional; summary of the method: as §3
# [9] = test system: A549; assay: Induction of morphological changes in human A549 cells assessed as induction of cell shrinking at 1.85 uM incubated for 12 hrs by acridine orange dye based inverted microscopy and fluorescence microscopy; assay type: functional; summary of the method: as §1
# [10] = test system: A549; assay: Induction of apoptosis in human A549 cells assessed as viable cell level at 12 uM incubated for 48 hrs by Annexin VFITC and propidium iodide staining based flow cytometry (reference value: 93.27%); assay type: functional; summary of the method: as §3
structure (smiles),measurement,setting,value
CNC(=O)c1cc(Oc2ccc(C3=NNC(c4cccc(Br)c4)C3)cc2)ccn1 (stereo unspecified),Activity,[1],Active
same,Activity,[2],Active
same,pIC50,[3],5.73
same,Activity,[4],4.51%
same,Activity,[5],Active
same,Activity,[6],Dose-dependent effect
same,pIC50,"[6]; MCF7, 72 h",5.71
same,Activity,[7],81.93%
same,Activity,[8],9.11%
same,Activity,[9],Active
same,Activity,[10],75.55%
